Our source for the ED50, Ki and IC50 values is ChEMBL document CHEMBL1125181, “Naphthosultam derivatives: a new class of potent and selective 5-HT2 antagonists” (J Med Chem, 1991).

Where only a bound is given, the exact number is not on record here.

Experiment [1] deals with Mus musculus. In words: The concentration required to induce head twich in mice when given po (in vivo). The experiment is classed as functional. An outline of the steps: (§1)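 Mice, 6 per dose, dosed sc 60 min or po 90 min before mescaline 50 mg/kg ip. Observed for 2 min starting 15 min after mescaline; head twitches scored as all-or-none.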
Experiment [2] deals with Rattus norvegicus. Nature of the experiment: The concentration required to induce head twich for 1 hours in rats when given po (in vivo). The format is functional. The method in brief: (§2)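 Rats, 6 per dose, dosed sc or po, then given mescaline 20 mg/kg iv 1 h later (6 or 16 h later for duration of action). Head twitches counted for 15 min from injection. Fewer than 3 twitches counted as antagonism.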

Experiment [3] deals with Mus musculus. Nature of the experiment: The concentration required to induce head twich in mice when given sc (in vivo). The experiment is classed as functional. The method in brief:
as §1

Experiment [4] relates to Rattus norvegicus. In words: The concentration required to induce head twich for 16 hours in rats when given sc (in vivo). The format is functional. The method in brief: as §2
The target in experiment [5] is T1, D(2) dopamine receptor (Rattus norvegicus, UniProt P61169). In words: Binding constant against dopamine receptor D2 […]. An outline of the steps: (§3)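 Rat striatal membranes (0.05 mg/mL protein) in Tris-HCl with BSA 2 mg/mL, NaCl, cinanserin 10⁻⁶ M and compound. [3H]spiperone (final 0.05 nM) added after 5 min, incubation continued 40 min. Nonspecific binding from 10⁻⁶ M sulpiride. Filtration and scintillation counting.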
T1 sequence (P61169 whole entry): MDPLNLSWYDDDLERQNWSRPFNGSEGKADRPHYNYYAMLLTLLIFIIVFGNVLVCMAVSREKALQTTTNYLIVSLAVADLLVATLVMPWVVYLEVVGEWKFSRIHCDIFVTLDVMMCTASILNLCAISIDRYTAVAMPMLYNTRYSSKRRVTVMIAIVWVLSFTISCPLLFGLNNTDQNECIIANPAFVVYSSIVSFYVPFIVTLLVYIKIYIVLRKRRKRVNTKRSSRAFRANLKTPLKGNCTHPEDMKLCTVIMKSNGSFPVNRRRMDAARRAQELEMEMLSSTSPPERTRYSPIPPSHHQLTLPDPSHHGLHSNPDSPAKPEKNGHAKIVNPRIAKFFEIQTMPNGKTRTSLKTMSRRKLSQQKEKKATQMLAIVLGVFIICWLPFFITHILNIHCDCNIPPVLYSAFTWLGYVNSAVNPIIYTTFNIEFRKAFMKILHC

In experiment [6] the test system is Rattus norvegicus. Nature of the experiment: The concentration required to induce head twich for 6 hours in rats when given po (in vivo). The format is functional. An outline of the steps:
as §2

The subject of experiment [7] is Rattus norvegicus. In words: The concentration required to induce head twich for 1 hours in rats when given sc (in vivo). The format is functional. An outline of the steps:
as §2

The target of experiment [8] is T2, 5-hydroxytryptamine receptor 1A (Rattus norvegicus, UniProt P19327).
T2 sequence (P19327 whole entry): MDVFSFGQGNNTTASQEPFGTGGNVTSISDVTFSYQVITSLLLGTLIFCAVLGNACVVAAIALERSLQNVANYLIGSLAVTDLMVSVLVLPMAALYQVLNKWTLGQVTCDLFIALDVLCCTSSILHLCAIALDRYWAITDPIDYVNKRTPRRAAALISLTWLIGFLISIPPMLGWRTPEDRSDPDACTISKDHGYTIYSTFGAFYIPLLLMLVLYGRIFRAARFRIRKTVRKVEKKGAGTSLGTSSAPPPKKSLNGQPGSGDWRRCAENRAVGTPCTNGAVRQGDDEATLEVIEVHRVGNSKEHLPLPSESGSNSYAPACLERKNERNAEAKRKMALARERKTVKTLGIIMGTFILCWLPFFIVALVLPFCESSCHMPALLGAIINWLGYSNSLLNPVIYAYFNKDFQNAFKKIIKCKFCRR
In words: Binding constant against 5-hydroxytryptamine 1A receptor (in vivo). As to conditions: in the assay text read “(in vitro)” for “(in vivo)”. The method in brief:
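Rat hippocampal membranes (1 mg/mL protein, Tris-HCl) preincubated 5 min at 37 °C with compound, then [3H]-8-OH-DPAT (final 1 nM) added for a further 10 min. Nonspecific binding from 10⁻⁵ M serotonin. Filtration through glass-fibre filters, two ice-cold buffer washes, scintillation counting of bound radioactivity.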

Experiment [9] has as its target T1, D(2) dopamine receptor. In words: The concentration required to inhibit [3H]spiperone binding to dopamine receptor D2 in rat brain membranes (in vitro). The experiment is classed as cell membranes. The method in brief: as §3
In experiment [10] the test system is Rattus norvegicus. In words: The concentration required to induce head twich for 16 hours in rats when given po (in vivo). The experiment is classed as functional. An outline of the steps:
as §2

The subject of experiment [11] is Rattus norvegicus. Nature of the experiment: The concentration required to induce head twich for 6 hours in rats when given sc (in vivo). The experiment is classed as functional. The method in brief:
as §2

The target in experiment [12] is T3, Histamine H1 receptor (Cavia porcellus, UniProt P31389). Nature of the experiment: Binding constant against histamine H1 receptor […]. An outline of the steps: (§4)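 Male guinea pig cerebellar membranes (0.35 mg/mL protein) in 50 mM sodium phosphate pH 7.5. Incubated 30 min at 25 °C with compound and [3H]mepyramine (final 0.7 nM). Nonspecific binding from 10⁻⁶ M promethazine. Filtration through glass-fibre filters and liquid scintillation counting.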
T3 sequence (P31389 whole entry): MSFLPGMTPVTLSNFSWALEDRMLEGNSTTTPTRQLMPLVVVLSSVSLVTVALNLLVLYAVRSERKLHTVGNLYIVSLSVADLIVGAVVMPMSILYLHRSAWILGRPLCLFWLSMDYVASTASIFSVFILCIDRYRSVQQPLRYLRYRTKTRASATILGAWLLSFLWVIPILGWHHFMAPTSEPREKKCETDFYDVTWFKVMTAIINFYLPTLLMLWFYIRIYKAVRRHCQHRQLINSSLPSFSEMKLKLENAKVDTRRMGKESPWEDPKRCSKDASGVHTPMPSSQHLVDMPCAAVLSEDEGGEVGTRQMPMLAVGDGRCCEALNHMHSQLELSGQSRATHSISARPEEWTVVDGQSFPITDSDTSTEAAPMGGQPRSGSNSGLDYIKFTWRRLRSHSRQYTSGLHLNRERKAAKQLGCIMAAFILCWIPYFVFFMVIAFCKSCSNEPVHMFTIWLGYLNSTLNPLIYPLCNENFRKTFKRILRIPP

The target in experiment [13] is T4, Adrenergic receptor alpha-1 (Rattus norvegicus, UniProt P15823+P23944+P43140).
T4 sequence (P15823 whole entry): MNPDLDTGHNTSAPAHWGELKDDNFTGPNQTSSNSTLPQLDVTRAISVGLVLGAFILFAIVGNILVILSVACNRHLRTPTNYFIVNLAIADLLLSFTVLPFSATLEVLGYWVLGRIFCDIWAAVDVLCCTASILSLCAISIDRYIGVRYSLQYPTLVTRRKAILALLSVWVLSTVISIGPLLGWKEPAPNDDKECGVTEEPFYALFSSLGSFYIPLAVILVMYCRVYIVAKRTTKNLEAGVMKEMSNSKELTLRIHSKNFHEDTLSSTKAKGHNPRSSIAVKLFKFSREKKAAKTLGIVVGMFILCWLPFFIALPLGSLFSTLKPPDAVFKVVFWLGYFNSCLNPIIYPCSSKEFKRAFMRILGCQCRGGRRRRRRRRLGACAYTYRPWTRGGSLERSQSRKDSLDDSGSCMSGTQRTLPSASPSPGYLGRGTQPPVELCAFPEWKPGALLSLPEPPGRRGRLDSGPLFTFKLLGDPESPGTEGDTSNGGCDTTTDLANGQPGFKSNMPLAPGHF
T4 sequence (P23944 whole entry): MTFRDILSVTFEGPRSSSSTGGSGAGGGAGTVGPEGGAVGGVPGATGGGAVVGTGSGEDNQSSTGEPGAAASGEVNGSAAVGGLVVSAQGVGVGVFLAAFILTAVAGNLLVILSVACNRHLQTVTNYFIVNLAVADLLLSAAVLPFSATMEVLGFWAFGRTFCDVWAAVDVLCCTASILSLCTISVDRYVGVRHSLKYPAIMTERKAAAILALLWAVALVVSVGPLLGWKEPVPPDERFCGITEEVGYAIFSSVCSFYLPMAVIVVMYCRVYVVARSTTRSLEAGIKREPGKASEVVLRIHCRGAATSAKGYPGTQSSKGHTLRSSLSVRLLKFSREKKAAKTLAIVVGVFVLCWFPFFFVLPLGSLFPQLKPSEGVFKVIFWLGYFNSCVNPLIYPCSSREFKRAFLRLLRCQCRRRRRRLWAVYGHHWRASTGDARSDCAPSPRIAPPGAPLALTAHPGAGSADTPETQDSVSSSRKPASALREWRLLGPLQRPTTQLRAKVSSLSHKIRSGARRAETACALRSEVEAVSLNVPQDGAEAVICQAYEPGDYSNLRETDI
T4 sequence (P43140 whole entry): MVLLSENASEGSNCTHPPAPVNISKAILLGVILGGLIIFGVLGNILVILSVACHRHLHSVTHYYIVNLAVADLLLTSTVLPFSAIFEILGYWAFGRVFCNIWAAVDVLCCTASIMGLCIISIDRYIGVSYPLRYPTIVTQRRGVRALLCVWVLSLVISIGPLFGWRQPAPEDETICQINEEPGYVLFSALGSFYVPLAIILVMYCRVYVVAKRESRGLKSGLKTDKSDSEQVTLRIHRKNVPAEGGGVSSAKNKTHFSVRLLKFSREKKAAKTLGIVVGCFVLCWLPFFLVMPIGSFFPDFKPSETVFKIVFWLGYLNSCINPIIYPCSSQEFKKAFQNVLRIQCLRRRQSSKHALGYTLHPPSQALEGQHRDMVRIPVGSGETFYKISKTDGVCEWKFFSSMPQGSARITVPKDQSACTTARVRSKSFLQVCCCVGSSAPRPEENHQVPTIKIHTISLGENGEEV
Nature of the experiment: The concentration required to inhibit 3[H]prazosin binding to Alpha-1 adrenergic receptor in rat brain membranes was measured (in vitro). The format is cell membranes. An outline of the steps:
(§5)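 Male Sprague-Dawley rat cerebrocortical membranes (0.15 mg/mL protein) in Tris-HCl pH 7.6 with BSA 2 mg/mL. Incubated 40 min at 25 °C with compound and [3H]prazosin (final 0.065 nM). Nonspecific binding from 10⁻⁶ M phentolamine. Filtration and scintillation counting. IC50 values are the mean of at least 2 runs, each with 6 concentrations in triplicate.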

In experiment [14] the target is Serotonin 2 (5-HT2) receptor (Rattus norvegicus, UniProt P30994+P08909+P14842). In words: The concentration required to inhibit [3H]ketanserin binding to 5-hydroxytryptamine 2 receptor in rat brain membranes (in vitro). The experiment is classed as cell membranes. The method in brief:
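Male Sprague-Dawley rat cortical membranes (0.15 mg/mL protein) in Tris-HCl pH 7.6 with BSA 2 mg/mL. Incubated 15 min at 37 °C with compound and [3H]ketanserin (final 0.4 nM). Nonspecific binding from 10⁻⁶ M methysergide. Filtration and scintillation counting. IC50 by nonlinear regression; mean of at least 2 runs, 6 concentrations in triplicate.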

Experiment [15] concerns the target T4, Adrenergic receptor alpha-1. In words: The concentration required to inhibit [3H]prazosin binding to Alpha-1 adrenergic receptor in rat brain membranes was measured (in vitro). The format is cell membranes.
Experiment [16] has as its target T1, D(2) dopamine receptor. Nature of the experiment: Binding constant against dopamine receptor D2 (in vitro). The method in brief:
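Rat striatal membranes (0.05 mg protein/mL, Tris-HCl with 2 mg/mL BSA, NaCl, 10^-6 M cinanserin) preincubated 5 min with test compound. [3H]spiperone (final 0.05 nM) then added for a further 40 min. Nonspecific binding defined with 10^-6 M sulpiride. Read-out by filtration and scintillation counting.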

The target in experiment [17] is T4, Adrenergic receptor alpha-1. Nature of the experiment: Binding constant against Alpha-1 adrenergic receptor (in vitro). The experiment is classed as protein assay. An outline of the steps:
as §5

For experiment [18], the target named is T3, Histamine H1 receptor. In words: Binding constant against histamine H1 receptor (in vitro). An outline of the steps: as §4

As to `O=S1(=O)c2cccc3cccc(c23)N1CCCN1CCN(c2ccc(F)cc2)CC1` [FANANSERIN], the ED50 worked out at 0.43 mg/kg in the experiment with Mus musculus [1]; 0.99 mg/kg in the experiment on Rattus norvegicus [2]; 0.16 mg/kg with Mus musculus [3]; 5.91 mg/kg in the experiment on Rattus norvegicus [4]; 2.38 mg/kg in the experiment with Rattus norvegicus [6]; 0.65 mg/kg with Rattus norvegicus [7]. Also, the ED50 was 14.2 mg/kg in the experiment on Rattus norvegicus [10] and 0.45 mg/kg in the experiment on Rattus norvegicus [11]. Further, the values for the Ki (at D(2) dopamine receptor [5]; in [8]; on Histamine H1 receptor [12]) were more than 1000 nM, 70 nM and 25 nM, respectively. At D(2) dopamine receptor [9], the IC50 is more than 1000 nM.
Take `O=S1(=O)c2cccc3cccc(c23)N1CCCCN1CCN(c2ccc(F)cc2)CC1`: the IC50 in [13] is 11 nM; in experiment [14], 3.7 nM; at D(2) dopamine receptor [9] it was 300 nM.
Regarding `Cc1nc2sccn2c(=O)c1CCN1CCC(=C(c2ccc(F)cc2)c2ccc(F)cc2)CC1` [RITANSERIN], the IC50 came out at 37 nM in experiment [15] and 23 nM on D(2) dopamine receptor [9]. The Ki at D(2) dopamine receptor [16] was 22 nM; in experiment [17], 29 nM; at Histamine H1 receptor [18], 6 nM. Further, the ED50 with Mus musculus [1] was 0.09 mg/kg; with Rattus norvegicus [2] it was 2.55 mg/kg; with Mus musculus [3] it was 0.29 mg/kg; in the experiment on Rattus norvegicus [4] it was more than 5 mg/kg; in the experiment on Rattus norvegicus [6], 1.54 mg/kg; in the experiment with Rattus norvegicus [7] it was 0.38 mg/kg. The ED50 is 18.4 mg/kg with Rattus norvegicus [10] and 0.55 mg/kg in the experiment on Rattus norvegicus [11].
